Source: PubChem (several laboratories)
Rows were chosen to be rich in hits. Some 1.9% of all compounds tested hit in one or more screens of this group.
UHRF1 MBD2 ctr: human UHRF1 methylated DNA binding inhibitors; inhibition, % at 4.4 µM; 370,000 compounds, 0.75% hits; Q96T88; AID 687016; UHRF1 binding to methylated oligo, TR-FRET; in the data active = inhibition above about 21%;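 also: UHRF1 SRA domain binding a hemimethylated CpG hairpin DNA probe; 0% = median of test compound wells and 100% = reference inhibitor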
TDP2 absorb: blocks human TDP2 phosphodiesterase activity. O95551. recombinant TDP2, T5PNP hydrolysis, p-nitrophenol absorbance 415 nm. inhibition, % at 12.8 µM. 370,000 compounds, 0.34% hits;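 active = inhibition above the mean of all tested compounds plus 3 SD, set per campaign, cut at about 25% in these data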;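 also: 0% = DMSO with enzyme and 100% = buffer with substrate but no TDP2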
Target sequence (O95551 whole entry, looked up): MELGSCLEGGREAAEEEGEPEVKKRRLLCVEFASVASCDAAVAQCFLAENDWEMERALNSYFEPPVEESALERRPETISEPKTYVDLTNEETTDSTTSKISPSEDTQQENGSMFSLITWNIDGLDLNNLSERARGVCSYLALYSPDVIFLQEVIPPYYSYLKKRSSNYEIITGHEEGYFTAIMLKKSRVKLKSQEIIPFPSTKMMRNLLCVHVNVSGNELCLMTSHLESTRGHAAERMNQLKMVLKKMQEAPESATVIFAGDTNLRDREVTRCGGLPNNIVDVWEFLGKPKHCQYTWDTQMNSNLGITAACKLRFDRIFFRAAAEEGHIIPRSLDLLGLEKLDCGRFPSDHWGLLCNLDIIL
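Read-out basis: percent inhibition. System: recombinant human TDP2. Buffer or medium: Mg2+-containing Tris-HCl buffer, pH 7.5. Repeats: single replicate. Timing: reaction 2 h, 37 °C. Benchmarks: high control without enzyme, low control DMSO plus TDP2. Probe or stimulus: 5 mM T5PNP. Doses: 12.8 µM only. Measured by: epi absorbance of p-nitrophenol freed from T5PNP by hydrolysis.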
LEDGF integ inh: blocks HIV-1 LEDGF/p75-dependent DNA integration; TR-FRET IN-LEDGF/p75 DNA integration, Eu/Cy5; inhibition, % at 3.7 µM; 370,000 compounds, 0.64% hits; AID 743269;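 active = inhibition above the screen-wide mean plus 3 SD, cut at about 13% in these data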;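 also: signal is the Cy5 over europium emission ratio at 671 and 618 nm; 0% = plate median of compound wells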
MBD2 DNA inh: MBD2-methylated oligo binding inhibition | 370,000 compounds, 0.31% hits | Q9UBB5 | TR-FRET, MBD2 binding to methylated oligonucleotide | inhibition, % at 4.4 µM | AID 686964; in the data active = inhibition above about 13%
CASP6 VEID inh: inhibitors of human caspase-6. inhibition, % at 12.5 µM. AID 686996. purified caspase-6, Z-VEID-R110 cleavage fluorescence. 350,000 compounds, 0.53% hits;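 active = mean inhibition across replicates at least about 35%, with every replicate also reaching that limit, limit read from the data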;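 also: 0% = median of neutral control wells and 100% = no fluorescence left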
Target sequence (P55212 24-179 limits assumed): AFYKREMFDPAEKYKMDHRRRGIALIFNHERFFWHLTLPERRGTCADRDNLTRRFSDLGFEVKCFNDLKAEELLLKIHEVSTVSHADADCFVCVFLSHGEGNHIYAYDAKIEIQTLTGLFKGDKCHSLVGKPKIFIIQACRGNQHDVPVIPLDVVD
Target sequence (P55212 194-293 limits assumed): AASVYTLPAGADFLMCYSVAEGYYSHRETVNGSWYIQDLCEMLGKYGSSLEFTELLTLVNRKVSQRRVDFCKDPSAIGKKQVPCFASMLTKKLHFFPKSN
NSD2 inh: blocks human histone methyltransferase NSD2. O96028. NSD2 peptide methylation, AlphaScreen, 120 min. inhibition, % at 12.5 µM. 310,000 compounds, 0.54% hits. AID 743445; in the data active = inhibition above about 50%
An asterisk follows results filed as active; / = not tested or not shown.

SMILES | UHRF1 MBD2 ctr | TDP2 absorb | LEDGF integ inh | MBD2 DNA inh | CASP6 VEID inh | NSD2 inh
O=C(Cc1c(F)cccc1Cl)NCc1cccnc1 | -1 | -12 | 2 | 1 | -2 | -4
O=C(C[C@H]1CC[C@H](NC(=O)Nc2ccc(C(F)(F)F)cc2)[C@H](CO)O1)NCc1cccc(F)c1 | / | / | / | / | 0 | /
C[C@@H]1CN([C@H](C)CO)C(=O)c2cccc(NC(=O)c3ccncc3)c2O[C@H]1CN(C)Cc1ccc(-c2ccccc2)cc1 | / | / | / | / | 3 | /
O=C(CSc1nnnn1-c1ccc(Cl)cc1)N1CCNC1=O | 2 | -5 | 2 | -1 | -2 | -6
Cc1ccc(S(=O)(=O)N2CCOCC2)cc1C(=O)OCC(=O)NC1CCS(=O)(=O)C1 (stereo not drawn) | 21* | -5 | -6 | -3 | 5 | -2
Nc1cccc2[nH]c(C(F)(F)F)nc12 | 2 | 32* | 8 | -1 | 16 | 15
CCOC(=O)C1=C(C)N(c2ccc(OC)cc2)C(=O)/C1=C\c1cccs1 | 25* | 3 | 2 | 8 | 4 | -1
C[C@@H]1CN([C@H](C)CO)C(=O)c2cccc(NS(=O)(=O)c3cccs3)c2O[C@H]1CN(C)C(=O)Nc1cccc2ccccc12 | / | / | / | / | 3 | /
CCCCn1c(N)c(N(CC(C)C)C(=O)c2cc3c(s2)CCCCC3)c(=O)[nH]c1=O | 57* | 2 | 1 | -3 | -27 | 23
CNC1=C(N(C(C)=O)c2ccc(Br)cc2)C(=O)c2ccccc2C1=O | 0 | 53* | 23* | -20 | / | 100*
COc1ccc(-n2cccc2/C=C2/NC(=O)N(c3cccc(Cl)c3)C2=O)cc1 | -1 | 8 | 2 | -5 | 3 | 0
CN1C(=O)c2cc(NS(C)(=O)=O)ccc2OC[C@@H]2O[C@@H](CC(=O)O)CC[C@H]21 | / | / | / | / | -2 | /
CCC[C@H]1[C@@H](OC(=O)NC(CC)CC)CC[C@@]23CCCN2C(=O)CCC[C@@H]13 | 78* | 2 | -1 | 4 | / | /
CC(C)NC1=C(Cl)C(=O)c2ccccc2C1=O | -28 | 23 | 3 | -28 | / | 34
CCCN1[C@@H]2c3ccc(C4=CCCCC4)c(=O)n3C[C@H]1[C@H](CO)[C@H]2C(=O)NCCOC | / | / | / | / | 1 | /
COc1ccc(/C=N/N2C(=O)CSC2=S)cc1 | 63* | 1 | 1 | 0 | / | -10
Cc1c(NC(=O)C2C3C=CC(C3)C2C(=O)O)c(=O)n(-c2ccccc2)n1C (stereo not drawn) | / | / | / | / | 36* | 3
COc1ccc(NC(=O)c2c[nH]n3c(=O)cc(C4CCN(C(=O)OC(C)(C)C)CC4)nc23)cc1Cl | 39* | -8 | 1 | 7 | 22 | /
CCOc1ccc(NC(=O)CNC(=O)c2ccc(OC)cc2)cc1 | 3 | -3 | -4 | -3 | 3 | -5
COCC(=O)N1CC2(C1)[C@H](c1ccc(-c3ccccc3)cc1)[C@H](CO)N2C(C)=O | / | / | / | / | 0 | /
Cc1nc(-c2ccccc2)sc1-c1ccnn1C | 43* | -11 | -9 | 2 | 1 | -7
COc1ccc(N2C(=O)Cc3ccccc3C2=O)cc1 | -3 | 2 | 1 | -4 | 43* | 3
Cc1ccc(S(=O)(=O)OCC(=O)Nc2ccc(C(=O)O)c(O)c2)cc1 | 8 | 2 | 15* | 8 | 79* | /
CCC(C)(C)NC(=O)Cn1c(-c2ccc(C)cc2)noc1=O | -2 | 8 | 0 | -1 | -2 | /
C[C@@H]1CCCCO[C@H](CN(C)Cc2ccncc2)[C@H](C)CN([C@H](C)CO)C(=O)c2cc(NS(=O)(=O)c3cn(C)cn3)ccc2O1 | / | / | / | / | 0 | /
SMILES | UHRF1 MBD2 ctr | TDP2 absorb | LEDGF integ inh | MBD2 DNA inh | CASP6 VEID inh | NSD2 inh
COCC(=O)Nc1ccc2c(c1)C(=O)N(C)C[C@@H](OC)[C@H](C)CN(CCc1ccccc1)[C@@H](C)CO2 | / | / | / | / | 0 | /
CCCNC(=O)C[C@H]1C[C@H]2c3cc(NC(=O)CC4CC4)ccc3O[C@H]2[C@H](CO)O1 | / | / | / | / | 0 | /
Cn1cnc(S(=O)(=O)N[C@@H]2C=C[C@H](CC(=O)NCC3CC3)O[C@@H]2CO)c1 | / | / | / | / | -1 | /
O=C(CSc1nc(O)c(Cc2ccccc2)c(=O)[nH]1)Nc1nnc(SCc2ccccc2)s1 | 0 | -3 | -8 | -6 | 51* | 31
Cc1cc(C)[n+](-c2ccc(Oc3ccccc3)c(S(=O)(=O)[O-])c2)[nH]1 | -3 | -6 | 3 | -3 | 41* | 0
O=C(OCC(=O)N(Cc1ccccc1)Cc1ccccc1)c1ccccc1NCCO | 5 | 15 | 3 | 1 | 5 | -4
CNC(=S)Nc1cc(OC)c(NC(=O)c2ccco2)cc1OC | 43* | 8 | -2 | -5 | / | 0
O=S(=O)(c1ccccc1C(F)(F)F)N1CCN(CC(O)COc2ccccc2F)CC1 (stereo not drawn) | 3 | 7 | 1 | 6 | -3 | 3
Cc1cc(/C=N/N2CCN(C)CC2)c(C)n1-c1ccc(Cl)cc1 | 30* | 5 | 1 | 3 | -25 | 7
CNC(=O)C[C@@H]1CC[C@H]2[C@@H](COC[C@H](O)CN2Cc2ccccc2F)O1 | / | / | / | / | 1 | /
CCc1ccc(O)c(N=Cc2ccccc2O)c1 | 32* | 4 | 3 | -4 | 0 | /
COc1ccccc1OCCSc1nc2ccccc2n1CCC(=O)O | 34* | 0 | 8 | 11 | 3 | -1
OCCN(CC#CC(O)(c1ccccc1)c1cccc(F)c1)CCO (stereo not drawn) | 26* | 1 | -5 | 9 | -1 | 4
C/C(CC(=O)Nc1cc(C)ccn1)=N\NC(=O)c1cccc(C)c1O | -6 | -7 | -1 | -1 | 53* | -2
CCNC(=O)C[C@H]1CC[C@H]2[C@H](COc3ccc(NC(=O)Nc4cccc(Cl)c4)cc3C(=O)N2C)O1 | / | / | / | / | -1 | /
COc1ccc(NC(=O)CSc2nc3[nH]ncc3c(=O)n2-c2ccccc2C)cc1OC | -1 | 7 | 1 | 0 | / | 0
COc1ccc(N[C@@H]2CCN3C(=O)c4ccccc4[C@@H]3C[C@H]2O)cc1 | 0 | -2 | -4 | -3 | 6 | /
Cc1cccc(C)c1NS(=O)(=O)c1ccc(-c2ccc(=O)[nH]n2)o1 | 0 | 1 | 2 | -6 | 41* | -5
Cc1ccc(-n2c3c(c(=O)[nH]c2=O)C(NS(=O)(=O)c2ccc(Cl)cc2)(C(F)(F)F)C(=O)N3)cc1 (stereo not drawn) | 28* | 2 | 2 | 4 | 2 | -2
O=C(Nc1ccccc1F)c1ccn[nH]1 | 75* | -4 | -2 | 3 | 1 | -2
O=c1[nH][nH]c2c(N=Cc3ccccc3O)ccc(F)c12 | / | / | / | / | 97* | /
C[C@H]1CN([C@@H](C)CO)C(=O)c2cc(NC(=O)C3CCCCC3)ccc2O[C@H]1CN(C)C(=O)Nc1cccc2ccccc12 | / | / | / | / | 1 | /
